ChEMBL document CHEMBL1141492, “Potent, exceptionally selective, orally bioavailable inhibitors of TNF-alpha Converting Enzyme (TACE): novel 2-substituted-1H-benzo[d]imidazol-1-yl)methyl)benzamide P1' substituents” (Bioorg Med Chem Lett, 2008)

Assays:
[1] = biological target: Disintegrin and metalloproteinase domain-containing protein 17 (Sus scrofa, UniProt O77636); assay: Inhibition of semi purified pig TACE
[2] = biological target: Matrix metalloproteinase-15 (Homo sapiens, UniProt P51511); assay: Inhibition of MMP15
Chain of Matrix metalloproteinase-15 (P51511 whole entry): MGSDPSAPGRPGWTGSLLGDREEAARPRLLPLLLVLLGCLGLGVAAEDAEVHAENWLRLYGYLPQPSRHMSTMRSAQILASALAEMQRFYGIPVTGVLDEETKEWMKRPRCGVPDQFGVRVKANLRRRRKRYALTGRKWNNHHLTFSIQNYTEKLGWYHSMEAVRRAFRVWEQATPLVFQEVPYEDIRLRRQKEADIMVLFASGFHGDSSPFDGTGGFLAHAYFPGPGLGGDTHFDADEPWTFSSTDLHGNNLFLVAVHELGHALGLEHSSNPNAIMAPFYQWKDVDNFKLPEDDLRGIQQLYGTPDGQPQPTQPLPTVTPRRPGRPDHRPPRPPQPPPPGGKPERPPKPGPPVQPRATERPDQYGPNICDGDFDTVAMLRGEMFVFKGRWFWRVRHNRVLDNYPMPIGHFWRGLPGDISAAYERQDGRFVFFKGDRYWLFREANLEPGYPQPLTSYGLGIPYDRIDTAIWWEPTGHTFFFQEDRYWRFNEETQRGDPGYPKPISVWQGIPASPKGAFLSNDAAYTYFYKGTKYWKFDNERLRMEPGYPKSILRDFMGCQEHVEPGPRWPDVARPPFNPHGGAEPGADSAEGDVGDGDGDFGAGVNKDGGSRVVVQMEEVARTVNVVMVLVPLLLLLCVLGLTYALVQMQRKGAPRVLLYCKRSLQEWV
How it was run: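 Ki values against each MMP, each from a single determination.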

Interstitial collagenase = biological target: T1, Interstitial collagenase (Homo sapiens, UniProt P03956); assay: Inhibition of MMP1
T1 sequence (P03956 whole entry): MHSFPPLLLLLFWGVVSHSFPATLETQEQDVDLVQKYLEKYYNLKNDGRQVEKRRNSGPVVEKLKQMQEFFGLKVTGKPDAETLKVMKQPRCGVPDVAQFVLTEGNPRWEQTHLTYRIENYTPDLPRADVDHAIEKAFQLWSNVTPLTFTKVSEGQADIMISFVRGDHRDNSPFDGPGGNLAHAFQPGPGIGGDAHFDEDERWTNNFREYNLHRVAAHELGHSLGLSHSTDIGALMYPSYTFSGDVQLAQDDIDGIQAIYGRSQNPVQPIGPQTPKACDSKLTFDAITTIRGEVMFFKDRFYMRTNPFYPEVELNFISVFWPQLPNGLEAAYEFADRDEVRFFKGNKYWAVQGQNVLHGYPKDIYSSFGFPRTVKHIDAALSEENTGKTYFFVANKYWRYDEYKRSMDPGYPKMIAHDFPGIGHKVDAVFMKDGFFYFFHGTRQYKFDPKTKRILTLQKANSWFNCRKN

[3] = biological target: 72 kDa type IV collagenase (Homo sapiens, UniProt P08253); assay: Inhibition of MMP2
Chain of 72 kDa type IV collagenase (P08253 whole entry): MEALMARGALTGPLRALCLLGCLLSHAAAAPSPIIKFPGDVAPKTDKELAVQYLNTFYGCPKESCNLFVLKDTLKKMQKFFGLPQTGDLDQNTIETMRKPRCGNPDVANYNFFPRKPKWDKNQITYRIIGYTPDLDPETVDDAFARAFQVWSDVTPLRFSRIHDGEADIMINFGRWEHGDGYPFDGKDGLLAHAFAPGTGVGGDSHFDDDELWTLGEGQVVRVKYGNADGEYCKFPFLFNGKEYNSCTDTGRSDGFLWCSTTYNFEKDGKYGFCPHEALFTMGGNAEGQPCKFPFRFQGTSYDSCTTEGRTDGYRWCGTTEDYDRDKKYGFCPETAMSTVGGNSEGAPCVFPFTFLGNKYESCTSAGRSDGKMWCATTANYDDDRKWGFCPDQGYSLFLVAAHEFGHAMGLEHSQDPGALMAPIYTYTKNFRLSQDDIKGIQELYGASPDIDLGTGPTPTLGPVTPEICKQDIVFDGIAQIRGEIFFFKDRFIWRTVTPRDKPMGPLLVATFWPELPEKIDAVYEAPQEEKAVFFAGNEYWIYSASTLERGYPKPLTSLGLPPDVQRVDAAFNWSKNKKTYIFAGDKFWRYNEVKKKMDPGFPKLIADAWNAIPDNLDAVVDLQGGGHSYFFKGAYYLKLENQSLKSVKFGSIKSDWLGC

[4] = biological target: Matrix metalloproteinase-14 (Homo sapiens, UniProt P50281); assay: Inhibition of MMP14
[5] = biological target: Matrix metalloproteinase-9 (Homo sapiens, UniProt P14780); assay: Inhibition of MMP9
Chain of Matrix metalloproteinase-9 (P14780 whole entry): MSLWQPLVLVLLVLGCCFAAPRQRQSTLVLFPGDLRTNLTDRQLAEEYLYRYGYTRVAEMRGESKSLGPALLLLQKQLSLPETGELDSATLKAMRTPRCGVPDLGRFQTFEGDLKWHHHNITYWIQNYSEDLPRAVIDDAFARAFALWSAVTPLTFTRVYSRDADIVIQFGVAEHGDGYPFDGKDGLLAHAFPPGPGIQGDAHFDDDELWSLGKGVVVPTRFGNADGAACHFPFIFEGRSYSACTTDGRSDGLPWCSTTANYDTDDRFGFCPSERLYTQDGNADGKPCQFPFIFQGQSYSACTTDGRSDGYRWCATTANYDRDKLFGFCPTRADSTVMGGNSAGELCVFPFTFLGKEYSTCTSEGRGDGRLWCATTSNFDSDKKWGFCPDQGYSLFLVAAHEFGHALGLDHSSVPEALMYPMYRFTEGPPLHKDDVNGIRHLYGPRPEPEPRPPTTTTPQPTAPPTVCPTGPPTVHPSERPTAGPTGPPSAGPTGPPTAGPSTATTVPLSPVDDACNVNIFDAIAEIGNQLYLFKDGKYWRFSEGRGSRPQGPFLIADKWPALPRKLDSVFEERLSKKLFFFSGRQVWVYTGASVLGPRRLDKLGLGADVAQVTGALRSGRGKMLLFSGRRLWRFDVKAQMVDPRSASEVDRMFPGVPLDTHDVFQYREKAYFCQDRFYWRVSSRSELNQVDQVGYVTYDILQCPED

Matrilysin = biological target: T2, Matrilysin (Homo sapiens, UniProt P09237); assay: Inhibition of MMP7
T2 sequence (P09237 whole entry): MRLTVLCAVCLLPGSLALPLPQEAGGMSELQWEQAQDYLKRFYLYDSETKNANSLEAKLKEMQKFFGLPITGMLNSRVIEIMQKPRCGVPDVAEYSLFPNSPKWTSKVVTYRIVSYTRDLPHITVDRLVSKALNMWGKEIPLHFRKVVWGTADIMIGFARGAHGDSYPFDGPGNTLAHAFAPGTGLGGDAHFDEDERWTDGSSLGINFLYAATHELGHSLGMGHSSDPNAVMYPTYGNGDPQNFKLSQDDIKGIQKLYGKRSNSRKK

Stromelysin-2 = Stromelysin-2 (Homo sapiens, UniProt P09238); assay: Inhibition of MMP10
Chain of Stromelysin-2 (P09238 whole entry): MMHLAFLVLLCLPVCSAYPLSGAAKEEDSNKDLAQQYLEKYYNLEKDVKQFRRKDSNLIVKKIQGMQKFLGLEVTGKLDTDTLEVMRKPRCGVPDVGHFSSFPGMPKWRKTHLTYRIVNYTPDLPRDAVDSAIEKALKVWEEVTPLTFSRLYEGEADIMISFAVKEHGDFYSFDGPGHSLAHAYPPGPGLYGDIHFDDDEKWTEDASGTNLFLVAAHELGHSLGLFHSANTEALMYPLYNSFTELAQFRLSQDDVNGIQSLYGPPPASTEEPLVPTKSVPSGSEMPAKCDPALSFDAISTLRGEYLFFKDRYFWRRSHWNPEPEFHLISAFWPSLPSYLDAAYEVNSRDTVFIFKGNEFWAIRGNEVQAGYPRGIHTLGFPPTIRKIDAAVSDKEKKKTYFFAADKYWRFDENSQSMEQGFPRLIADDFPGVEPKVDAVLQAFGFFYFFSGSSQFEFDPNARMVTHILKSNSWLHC
How it was run: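 MMP Ki values come from a single determination.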

Collagenase 3 = Collagenase 3 (Homo sapiens, UniProt P45452); assay: Inhibition of MMP13
Stromelysin-1 = Stromelysin-1 (Homo sapiens, UniProt P08254); assay: Inhibition of MMP3
Chain of Stromelysin-1 (P08254 whole entry): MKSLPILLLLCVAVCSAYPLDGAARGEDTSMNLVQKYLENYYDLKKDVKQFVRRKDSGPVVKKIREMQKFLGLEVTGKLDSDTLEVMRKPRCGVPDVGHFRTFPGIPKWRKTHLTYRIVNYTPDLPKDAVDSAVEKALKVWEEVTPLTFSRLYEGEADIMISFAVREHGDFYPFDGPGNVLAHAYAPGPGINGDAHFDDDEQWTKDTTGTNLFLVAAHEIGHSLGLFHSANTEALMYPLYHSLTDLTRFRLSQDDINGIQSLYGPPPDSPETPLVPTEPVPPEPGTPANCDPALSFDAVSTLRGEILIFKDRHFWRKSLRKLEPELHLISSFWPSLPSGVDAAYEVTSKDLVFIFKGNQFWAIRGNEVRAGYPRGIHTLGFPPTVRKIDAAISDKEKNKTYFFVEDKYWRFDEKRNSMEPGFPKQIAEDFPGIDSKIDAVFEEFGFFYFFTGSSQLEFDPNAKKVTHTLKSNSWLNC

[6] = biological target: Matrix metalloproteinase-16 (Homo sapiens, UniProt P51512); assay: Inhibition of MMP16
Chain of Matrix metalloproteinase-16 (P51512 whole entry): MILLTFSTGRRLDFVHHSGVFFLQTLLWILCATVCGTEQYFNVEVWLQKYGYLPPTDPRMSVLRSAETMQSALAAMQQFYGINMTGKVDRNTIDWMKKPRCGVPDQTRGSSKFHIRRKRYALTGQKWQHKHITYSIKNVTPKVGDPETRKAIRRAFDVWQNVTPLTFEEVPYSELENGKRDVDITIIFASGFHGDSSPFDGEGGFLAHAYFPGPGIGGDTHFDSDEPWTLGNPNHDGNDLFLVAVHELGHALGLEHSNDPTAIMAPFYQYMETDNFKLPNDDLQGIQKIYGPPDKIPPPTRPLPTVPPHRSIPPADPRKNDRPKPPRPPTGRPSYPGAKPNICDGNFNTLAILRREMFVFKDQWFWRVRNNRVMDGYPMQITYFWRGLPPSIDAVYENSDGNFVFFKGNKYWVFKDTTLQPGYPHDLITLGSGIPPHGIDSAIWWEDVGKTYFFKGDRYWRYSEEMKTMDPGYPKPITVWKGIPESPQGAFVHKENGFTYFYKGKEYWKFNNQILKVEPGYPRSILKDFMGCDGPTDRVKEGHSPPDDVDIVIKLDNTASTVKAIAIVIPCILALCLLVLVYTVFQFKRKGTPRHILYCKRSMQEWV

Blood = assay: Reduction of LPS-induced TNFalpha in human whole blood; type: functional, tissue-based
How it was run: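 LPS-induced TNF-α production in human whole blood; suppression of TNF-α measured.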

[7] = Apparent permeability across human Caco-2 cells; type: ADME, cell-based
How it was run: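 Apparent permeability measured across Caco-2 cell monolayers in the apical-to-basolateral (A→B) direction.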

Neutrophil collagenase = Neutrophil collagenase (Homo sapiens, UniProt P22894); assay: Inhibition of MMP8
Chain of Neutrophil collagenase (P22894 whole entry): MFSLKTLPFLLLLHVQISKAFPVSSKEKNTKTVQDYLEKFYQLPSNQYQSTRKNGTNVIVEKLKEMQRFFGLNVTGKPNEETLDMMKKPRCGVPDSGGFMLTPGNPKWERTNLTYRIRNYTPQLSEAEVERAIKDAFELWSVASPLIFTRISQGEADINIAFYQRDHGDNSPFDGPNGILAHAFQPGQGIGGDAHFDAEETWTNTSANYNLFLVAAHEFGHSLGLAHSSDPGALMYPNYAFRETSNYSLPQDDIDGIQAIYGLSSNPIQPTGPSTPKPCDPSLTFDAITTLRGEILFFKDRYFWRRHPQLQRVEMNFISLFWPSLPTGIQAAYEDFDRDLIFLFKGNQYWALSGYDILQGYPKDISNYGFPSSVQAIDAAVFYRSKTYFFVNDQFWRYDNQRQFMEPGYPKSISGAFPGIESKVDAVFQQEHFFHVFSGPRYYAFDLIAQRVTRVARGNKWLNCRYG

[8] = Clearance in Sprague-Dawley rat at 5.0 mg/kg, iv; type: ADME, organism-based; design: dose 5 mg/kg, route intravenous; conditions: in vivo
How it was run: (§1)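 Discrete or cassette (n-in-1) dosing, given intravenously and orally. Sprague–Dawley rats received 5.0 mg/kg iv and 8.0 mg/kg po; beagle dogs received 2.0 mg/kg iv and 8.0 mg/kg po. Three animals per dosing group; averaged values reported. AUC is reported in nM h.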

[9] = Oral bioavailability in Sprague-Dawley rat at 8.0 mg/kg; type: ADME, organism-based; conditions: in vivo; how it was run: as §1

Chain of Disintegrin and metalloproteinase domain-containing protein 17 (O77636 whole entry, the tested form may be a part): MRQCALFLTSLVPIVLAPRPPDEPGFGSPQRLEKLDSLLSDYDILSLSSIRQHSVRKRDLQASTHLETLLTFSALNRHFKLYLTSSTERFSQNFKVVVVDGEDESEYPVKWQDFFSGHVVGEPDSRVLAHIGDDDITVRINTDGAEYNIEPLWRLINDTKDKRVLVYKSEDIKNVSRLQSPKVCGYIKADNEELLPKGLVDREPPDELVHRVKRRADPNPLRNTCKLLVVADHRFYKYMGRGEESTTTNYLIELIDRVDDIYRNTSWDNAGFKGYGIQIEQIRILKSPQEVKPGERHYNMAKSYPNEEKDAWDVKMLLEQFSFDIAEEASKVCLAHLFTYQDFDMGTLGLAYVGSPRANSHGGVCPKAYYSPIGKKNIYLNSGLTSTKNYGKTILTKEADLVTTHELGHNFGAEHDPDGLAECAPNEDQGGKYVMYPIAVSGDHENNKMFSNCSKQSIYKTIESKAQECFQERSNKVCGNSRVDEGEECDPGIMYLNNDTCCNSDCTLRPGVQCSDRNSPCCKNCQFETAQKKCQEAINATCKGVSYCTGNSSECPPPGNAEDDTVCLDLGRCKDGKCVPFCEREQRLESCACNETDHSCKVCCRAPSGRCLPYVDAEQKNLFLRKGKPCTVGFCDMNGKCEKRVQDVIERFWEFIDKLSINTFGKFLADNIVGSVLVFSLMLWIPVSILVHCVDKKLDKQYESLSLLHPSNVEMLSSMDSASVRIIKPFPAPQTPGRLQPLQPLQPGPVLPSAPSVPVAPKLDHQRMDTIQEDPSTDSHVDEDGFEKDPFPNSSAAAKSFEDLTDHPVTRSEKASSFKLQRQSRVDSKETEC

Compound	IC50 [1]	Ki [2]	Ki (Interstitial collagenase)	Ki [3]	Ki [4]	Ki [5]	Ki (Matrilysin)	IC50 (Stromelysin-2)	Ki (Collagenase 3)	Ki (Stromelysin-1)	Ki [6]	IC50 (Blood)	Papp [7]	Ki (Neutrophil collagenase)	clearance [8]	bioavailability [9]
CSc1nc2ccccc2n1Cc1ccc(C(=O)N[C@@H]2CN(C(=O)OC(C)(C)C)C[C@@H]2C(=O)NO)cc1	< 1 nM	> 7090 nM	> 2130 nM	> 2130 nM	> 5290 nM	> 2130 nM	4080 nM	> 10000 nM	> 5030 nM	> 4500 nM	> 5450 nM	62 nM	0.2 ×10⁻⁶ cm/s	–	–	–
CC(C)c1nc2ccccc2n1Cc1ccc(C(=O)N[C@@H]2CN(C(=O)OC(C)(C)C)C[C@@H]2C(=O)NO)cc1	1 nM	> 7090 nM	> 2130 nM	> 2130 nM	> 5290 nM	> 2130 nM	3500 nM	4600 nM	> 5030 nM	3920 nM	> 5550 nM	70 nM	0.2 ×10⁻⁶ cm/s	> 3060 nM	–	–
O=C(N[C@@H]1COC[C@@H]1C(=O)NO)c1ccc(Cn2c(C(F)(F)F)nc3ccccc32)cc1	1 nM	–	> 4950 nM	> 3330 nM	–	> 2130 nM	–	–	–	–	–	102 nM	0.1 ×10⁻⁶ cm/s	–	53.3 mL/min/kg	20%
CC(C)(F)c1nc2ccccc2n1Cc1ccc(C(=O)N[C@@H]2C[C@@]3(CCCO3)C[C@@H]2C(=O)NO)cc1	< 1 nM	–	> 4950 nM	> 3330 nM	–	> 2130 nM	–	–	–	–	–	140 nM	2.4 ×10⁻⁶ cm/s	–	40 mL/min/kg	33%
CC(C)c1nc2ccccc2n1Cc1ccc(C(=O)N[C@@H]2CCOC[C@@H]2C(=O)NO)cc1	1.6 nM	–	> 4950 nM	> 3330 nM	–	> 2130 nM	–	–	–	–	–	105 nM	0.5 ×10⁻⁶ cm/s	–	63.3 mL/min/kg	8%
O=C(N[C@@H]1CCC[C@@H]1C(=O)NO)c1ccc(Cn2c(C3CC3)nc3ccccc32)cc1	2.7 nM	–	> 4950 nM	> 3330 nM	–	> 2130 nM	–	–	–	–	–	54 nM	2 ×10⁻⁶ cm/s	–	25 mL/min/kg	22%
C#CCN1C[C@H](C(=O)NO)[C@H](NC(=O)c2ccc(Cn3c(C(C)(C)C)nc4ccccc43)cc2)C1	2.3 nM	–	> 4950 nM	> 3330 nM	–	> 2130 nM	–	–	–	–	–	317 nM	0.4 ×10⁻⁶ cm/s	–	113 mL/min/kg	8%
CC(C)c1nc2ccccc2n1Cc1ccc(C(=O)N[C@@H]2CCC[C@@H]2C(=O)NO)cc1	1 nM	–	> 4950 nM	> 3330 nM	–	> 2130 nM	–	–	–	–	–	65 nM	0.1 ×10⁻⁶ cm/s	–	50 mL/min/kg	8%
CC(C)(F)c1nc2ccccc2n1Cc1ccc(C(=O)N[C@@H]2CCOC[C@@H]2C(=O)NO)cc1	2.2 nM	–	> 4950 nM	> 3330 nM	–	> 2130 nM	–	–	–	–	–	153 nM	0.3 ×10⁻⁶ cm/s	–	31.7 mL/min/kg	36%
CC(C)c1nc2ccccc2n1Cc1ccc(C(=O)N[C@@H]2C[C@@]3(CCCO3)C[C@@H]2C(=O)NO)cc1	1.1 nM	–	> 4950 nM	> 3330 nM	–	> 2130 nM	–	–	–	–	–	69 nM	0.1 ×10⁻⁶ cm/s	–	115 mL/min/kg	22%
O=C(N[C@@H]1C[C@@]2(CCCO2)C[C@@H]1C(=O)NO)c1ccc(Cn2c(C3CC3)nc3ccccc32)cc1	1.3 nM	–	> 4950 nM	> 3330 nM	–	> 2130 nM	–	–	–	–	–	42 nM	0.1 ×10⁻⁶ cm/s	–	23.3 mL/min/kg	14%
C#CCN1C[C@H](C(=O)NO)[C@H](NC(=O)c2ccc(Cn3c(C(C)C)nc4ccccc43)cc2)C1	1.8 nM	–	> 4950 nM	> 3330 nM	–	> 2130 nM	–	–	–	–	–	137 nM	0.1 ×10⁻⁶ cm/s	–	155 mL/min/kg	3%
Cc1nc2ccccc2n1Cc1ccc(C(=O)N[C@@H]2CNC[C@@H]2C(=O)NO)cc1	2.6 nM	–	> 2130 nM	> 2130 nM	–	> 2130 nM	–	–	–	–	–	56 nM	0.1 ×10⁻⁶ cm/s	–	–	–
Cc1nc2ccccc2n1Cc1ccc(C(=O)N[C@@H]2CN(C(=O)OC(C)(C)C)C[C@@H]2C(=O)NO)cc1	1 nM	> 7090 nM	> 2130 nM	> 2130 nM	> 5290 nM	> 2130 nM	5860 nM	1600 nM	> 5030 nM	2610 nM	> 5550 nM	92 nM	0.1 ×10⁻⁶ cm/s	–	–	–
CSc1nc2ccccc2n1Cc1ccc([C@]2(N)CCN([C@H](CC(C)C)C(=O)NO)C2=O)cc1	6.2 nM	–	> 4950 nM	302 nM	–	934 nM	–	–	–	–	–	316 nM	–	–	–	–
CSc1nc2ccccc2n1Cc1ccc(C(=O)N[C@@H]2CNC[C@@H]2C(=O)NO)cc1	1.6 nM	–	> 2130 nM	> 2130 nM	–	> 2130 nM	–	–	–	–	–	34 nM	0.2 ×10⁻⁶ cm/s	–	–	–
CC(F)(F)c1nc2ccccc2n1Cc1ccc(C(=O)N[C@@H]2CCOC[C@@H]2C(=O)NO)cc1	2.6 nM	–	> 4950 nM	> 3330 nM	–	> 2130 nM	–	–	–	–	–	188 nM	0.7 ×10⁻⁶ cm/s	–	20 mL/min/kg	55%
CC(C)c1nc2ccccc2n1Cc1ccc(C(=O)N[C@@H]2CNC[C@@H]2C(=O)NO)cc1	1.6 nM	–	> 2130 nM	> 2130 nM	–	> 2130 nM	–	–	–	–	–	64 nM	0.1 ×10⁻⁶ cm/s	–	–	–
CC(C)(C)c1nc2ccccc2n1Cc1ccc(C(=O)N[C@@H]2C[C@@]3(CCCO3)C[C@@H]2C(=O)NO)cc1	2 nM	–	> 4950 nM	> 3330 nM	–	> 2130 nM	–	–	–	–	–	252 nM	1.4 ×10⁻⁶ cm/s	–	48.3 mL/min/kg	29%
